One data set deals with BXPC-3. The data set can be described thus: Antiproliferative activity against human BxPC3 cells after 24 hrs by MTT assay. In kind it is functional, cell-based. The note with it: BXPC-3, 24 h.
The subject of the next data set is MCF7. The data set can be described thus: Antiproliferative activity against human MCF7 cells after 24 hrs by MTT assay. In kind it is functional, cell-based. Particulars: MCF7, 24 h.
In a further data set the test system is PC-3. The data set can be described thus: Antiproliferative activity against human PC3 cells after 24 hrs by MTT assay. In kind it is functional, cell-based. Particulars: PC-3, 24 h.
A short description of data set [1]: Solubility of the compound in water at pH 7.4 by HPLC method. The data set is classed as physicochemical. The method, boiled down:
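Aqueous solubility measured at pH 7.4, with samples quantified by HPLC.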

Data set [2] is described as follows: Half life in rat liver microsomes in presence of NADPH by HPLC method. The data set is classed as ADME, microsome. The method, boiled down:
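Compounds incubated with rat liver microsomes plus NADPH. Remaining compound quantified by HPLC at 0, 5, 10, 20, 30, 45, 60 and 90 min, and half-life calculated.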

The structures appear in SMILES notation. pIC50: −log10 of the molar value. Converted amounts (≈) assume the structure as drawn.

Regarding `CCN(CC)CCNC(=O)c1cc(C(CC)(CC)c2ccc(OCS(C)(=O)=O)c(C)c2)cn1CC`, the pIC50 was 4.52 in the data set with BXPC-3, 4.79 in the data set with MCF7 and 4.44 in the data set on PC-3.

`CCN(CC)CCNC(=O)c1ccc(C(CC)(CC)c2ccc(OCS(C)(=O)=O)c(C)c2)n1CC`: the values for the pIC50 with BXPC-3, in the data set on MCF7 and in the data set with PC-3 were 4.47, 4.83 and 4.33, respectively.

For `CCn1c(C(=O)NC2(CO)CC2)ccc1C(CC)(CC)c1ccc(OCS(=O)(=O)c2ccccc2)c(C)c1`, the values for the pIC50 with BXPC-3, with MCF7 and in the data set on PC-3 were 4.34, 4.54 and 5.45, respectively.

With `CCn1c(C(=O)NC2(C(=O)O)CC2)ccc1C(CC)(CC)c1ccc(OCS(=O)(=O)c2ccccc2)c(C)c1`, the pIC50 with BXPC-3 was less than 4.30; with MCF7 it was 4.39; in the data set with PC-3, 4.58.

Regarding `CCn1c(C(=O)N[C@@H](CC(=O)OC)C(=O)OC)ccc1C(CC)(CC)c1ccc(OCS(=O)(=O)c2ccccc2)c(C)c1`, the figures for the pIC50 in the data set on BXPC-3, in the data set on MCF7 and in the data set on PC-3 were less than 4.30, less than 4.30 and 5.19, respectively.

Turning to `CCn1c(C(=O)NCCC(=O)O)ccc1C(CC)(CC)c1ccc(OCS(=O)(=O)c2ccccc2)c(C)c1`, the pIC50 was less than 4.30 in the data set on BXPC-3, less than 4.30 in the data set on MCF7 and 4.84 with PC-3.

For the molecule `CCn1c(C(=O)NCCC(=O)OC)ccc1C(CC)(CC)c1ccc(OCS(=O)(=O)c2ccccc2)c(C)c1`, the results for the pIC50 with BXPC-3, in the data set with MCF7 and in the data set with PC-3 were less than 4.30, less than 4.30 and 4.39, respectively.

With `CCN(CC)CCNC(=O)c1ccc(C(CC)(CC)c2ccc(OCS(=O)(=O)c3ccccc3)c(C)c2)n1CC`, the pIC50 with BXPC-3 was 5.20; with MCF7, 5.33; in the data set on PC-3 it was 5.15. In addition, the solubility in data set [1] is 0.117 mg/mL (≈ 207 µM). In addition, the half-life in data set [2] amounted to 62.4 min.

On to `CCn1c(C(=O)N[C@@H](C)CO)ccc1C(CC)(CC)c1ccc(OCS(=O)(=O)c2ccccc2)c(C)c1`, for which the pIC50 in the data set on BXPC-3 is 4.82; with MCF7, 4.97; with PC-3, 5.02. The molecule also gave a solubility in data set [1] of 0.0357 mg/mL (≈ 67.8 µM). The half-life in data set [2] was 43.8 min.

As to `CCn1c(C(=O)N[C@H](C)C(=O)O)ccc1C(CC)(CC)c1ccc(OCS(=O)(=O)c2ccccc2)c(C)c1`, the figures for the pIC50 with BXPC-3, in the data set with MCF7 and with PC-3 were 4.70, less than 4.30 and 4.70, respectively.

Take `CCn1c(C(=O)N[C@@H](CC(=O)O)C(=O)O)ccc1C(CC)(CC)c1ccc(OCS(=O)(=O)c2ccccc2)c(C)c1`: the pIC50 in the data set on BXPC-3, in the data set with MCF7 and in the data set on PC-3 was less than 4.30 throughout.

Turning to `CCn1c(C(=O)NCCNC(=O)OC(C)(C)C)ccc1C(CC)(CC)c1ccc(OCS(=O)(=O)c2ccccc2)c(C)c1`, the pIC50 with BXPC-3, in the data set with MCF7 and with PC-3 was less than 4.30 each time.

Consider `CCn1c(C(=O)NCC(=O)OC)ccc1C(CC)(CC)c1ccc(OCS(=O)(=O)c2ccccc2)c(C)c1`, for which the results for the pIC50 in the data set with BXPC-3, in the data set on MCF7 and in the data set with PC-3 were 4.70, less than 4.30 and less than 4.30, respectively.

In the case of `CCn1c(C(=O)NCCN)ccc1C(CC)(CC)c1ccc(OCS(=O)(=O)c2ccccc2)c(C)c1`, the results for the pIC50 with BXPC-3, with MCF7 and in the data set with PC-3 were 5.19, 5.19 and 5.16, respectively. This molecule gave a solubility in data set [1] of 0.065 mg/mL (≈ 127 µM). The half-life in data set [2] worked out at 34.9 min.

As for `CCn1c(C(=O)N[C@H](C)C(=O)OC)ccc1C(CC)(CC)c1ccc(OCS(=O)(=O)c2ccccc2)c(C)c1`, the pIC50 in the data set on BXPC-3, in the data set on MCF7 and in the data set with PC-3 was less than 4.30 in each case.

On to `CCn1c(C(=O)N[C@@H](CCC(=O)O)C(=O)O)ccc1C(CC)(CC)c1ccc(OCS(=O)(=O)c2ccccc2)c(C)c1`, for which the pIC50 in the data set with BXPC-3, in the data set on MCF7 and with PC-3 was less than 4.30 each time.

In the case of `CCn1c(C(=O)N[C@H](CCC(=O)O)C(=O)O)ccc1C(CC)(CC)c1ccc(OCS(=O)(=O)c2ccccc2)c(C)c1`, the pIC50 with BXPC-3, in the data set with MCF7 and in the data set on PC-3 was less than 4.30 throughout.

Turning to `CCn1c(C(=O)NCCO)ccc1C(CC)(CC)c1ccc(OCS(=O)(=O)c2ccccc2)c(C)c1`, the pIC50 with BXPC-3 was 4.70; in the data set on MCF7, 4.81; in the data set on PC-3 it was 4.75.

For the molecule `CCn1c(C(=O)N[C@H](CO)CCCO)ccc1C(CC)(CC)c1ccc(OCS(=O)(=O)c2ccccc2)c(C)c1`, the pIC50 was less than 4.30 in the data set with BXPC-3, 4.50 in the data set on MCF7 and 5.17 in the data set with PC-3.

In the case of `CCn1c(C(=O)N[C@@H](CO)C(C)C)ccc1C(CC)(CC)c1ccc(OCS(=O)(=O)c2ccccc2)c(C)c1`, the pIC50 is 4.88 in the data set on BXPC-3, 4.73 in the data set on MCF7 and 4.97 in the data set on PC-3.

On to `CCn1c(C(=O)NC(C)(C)CO)ccc1C(CC)(CC)c1ccc(OCS(=O)(=O)c2ccccc2)c(C)c1`, for which the pIC50 was 4.74 in the data set with BXPC-3, 4.69 in the data set with MCF7 and 5.01 in the data set with PC-3.

Turning to `CCn1c(C(=O)N[C@@H](CO)CCO)ccc1C(CC)(CC)c1ccc(OCS(=O)(=O)c2ccccc2)c(C)c1`, the values for the pIC50 in the data set on BXPC-3, with MCF7 and in the data set on PC-3 were less than 4.30, 4.56 and 4.85, respectively.

In the case of `CCn1c(C(=O)N[C@H](CO)C(C)C)ccc1C(CC)(CC)c1ccc(OCS(=O)(=O)c2ccccc2)c(C)c1`, the pIC50 was 5.11 in the data set with BXPC-3, 4.59 in the data set with MCF7 and 5.14 in the data set with PC-3. The molecule further returned a solubility in data set [1] of 0.0278 mg/mL (≈ 50.1 µM). For the same molecule, the half-life in data set [2] was found to be 46.3 min.

For the molecule `CCn1c(C(=O)N[C@H](CO)CCO)ccc1C(CC)(CC)c1ccc(OCS(=O)(=O)c2ccccc2)c(C)c1`, the negative logarithm of the IC50 (pIC50) in the data set on BXPC-3 is 4.80; in the data set on MCF7, 4.54; in the data set on PC-3, 4.92.

As for `CCn1c(C(=O)N[C@@H](CO)CCCO)ccc1C(CC)(CC)c1ccc(OCS(=O)(=O)c2ccccc2)c(C)c1`, the pIC50 with BXPC-3 was 4.78; in the data set on MCF7, 4.53; in the data set with PC-3, 4.87.

On to `CCn1c(C(=O)N[C@@H](C)C(=O)O)ccc1C(CC)(CC)c1ccc(OCS(=O)(=O)c2ccccc2)c(C)c1`, for which the pIC50 in the data set with BXPC-3 was 4.68; in the data set with MCF7, 4.45; with PC-3 it was 4.77.

`CCn1c(C(=O)N[C@@H](C)C(=O)OC)ccc1C(CC)(CC)c1ccc(OCS(=O)(=O)c2ccccc2)c(C)c1`: the pIC50 with BXPC-3 is 4.75; in the data set with MCF7, 4.36; in the data set with PC-3, less than 4.30.

Consider `CCn1c(C(=O)N[C@H](CC(=O)O)C(=O)O)ccc1C(CC)(CC)c1ccc(OCS(=O)(=O)c2ccccc2)c(C)c1`, for which the pIC50 with BXPC-3, in the data set on MCF7 and with PC-3 was less than 4.30 in each case.

`CCn1c(C(=O)NCC(=O)O)ccc1C(CC)(CC)c1ccc(OCS(=O)(=O)c2ccccc2)c(C)c1`: the pIC50 is less than 4.30 with BXPC-3, 4.48 with MCF7 and 4.52 in the data set on PC-3.

Consider `CCn1c(C(=O)NCCCO)ccc1C(CC)(CC)c1ccc(OCS(=O)(=O)c2ccccc2)c(C)c1`, for which the pIC50 was 4.58 in the data set with BXPC-3, 4.38 with MCF7 and 4.95 with PC-3.

With `CCn1c(C(=O)N[C@H](C(=O)O)C(C)C)ccc1C(CC)(CC)c1ccc(OCS(=O)(=O)c2ccccc2)c(C)c1`, the pIC50 is 4.79 in the data set on BXPC-3, 4.61 in the data set on MCF7 and 5.44 in the data set on PC-3.

With `CCn1c(C(=O)N[C@@H](C(=O)O)C(C)C)ccc1C(CC)(CC)c1ccc(OCS(=O)(=O)c2ccccc2)c(C)c1`, the pIC50 in the data set with BXPC-3 is 4.86; in the data set with MCF7, 4.35; in the data set on PC-3 it was 5.51.

In the case of `CCn1c(C(=O)N[C@H](C)CO)ccc1C(CC)(CC)c1ccc(OCS(=O)(=O)c2ccccc2)c(C)c1`, the pIC50 in the data set with BXPC-3 is 5.00; in the data set on MCF7 it was 4.97; in the data set on PC-3, 5.11.
